Screening data deposited in PubChem BioAssay by several laboratories.
Hits are enriched below; roughly 9.6% of the tested compounds scored in any of these assays.
HCT116 bCat-KO – primary screen for growth suppressors in beta-catenin knockout HCT116 cells (colon tumor, human) | HCT116 beta-catenin knockout viability, CellTiter-Glo, 60 h; active compounds read low | viability, % at 10 µM | 140,000 tested, 1.5% active | AID 818, 2007;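 active means viability at or under a set limit, the compound median less 4 SD, cut at about 6% in these data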;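 further: 0% = Hyamine 1622 control at 20 µM and 100% = untreated cell control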
HCT116 PTEN-null – growth suppression of PTEN-null HCT116, primary screen, cell-based, CellTiter-Glo; viability, % at 10 µM; 140,000 tested, 1.2% active; HCT116 PTEN-null viability, 60 h; active compounds read low;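 active means viability at or below a set limit, 4 SD under the median of all tested compounds, cut at about 3.7% in these data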;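 further: PTEN knockout HCT116 line with beta catenin targeted HCT116 as companion control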
PMI act hi M6P – human PMI activators, high substrate, primary screen, biochemical, fluorescence intensity, near-saturating mannose 6-phosphate | Mannose-6-phosphate isomerase (Homo sapiens), P34949 | coupled PMI enzyme assay, resazurin fluorescence, 20 min; active compounds read high; 1 = untreated enzyme, 0 = substrate-free blank | activation factor at 20 µM | 190,000 tested, 0.34% active;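 active means activation factor of 2 or more at 20 µM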
Target sequence (P34949 whole entry, looked up): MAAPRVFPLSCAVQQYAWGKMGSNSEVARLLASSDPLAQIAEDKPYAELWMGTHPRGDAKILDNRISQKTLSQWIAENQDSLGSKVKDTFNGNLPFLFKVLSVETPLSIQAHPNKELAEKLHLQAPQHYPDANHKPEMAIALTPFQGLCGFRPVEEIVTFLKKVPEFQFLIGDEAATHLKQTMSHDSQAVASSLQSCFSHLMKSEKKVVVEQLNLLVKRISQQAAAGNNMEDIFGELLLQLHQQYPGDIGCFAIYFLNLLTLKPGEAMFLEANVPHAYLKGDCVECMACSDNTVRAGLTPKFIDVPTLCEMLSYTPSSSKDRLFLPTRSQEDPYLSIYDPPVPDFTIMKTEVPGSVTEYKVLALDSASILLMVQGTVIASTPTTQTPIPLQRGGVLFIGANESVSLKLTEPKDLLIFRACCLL
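Test system: human phosphomannose isomerase with PGI, G6PDH, diaphorase coupling enzymes; Amount: PMI at 15 ng/mL final; Reagent: Mannose-6-phosphate 1.0 mM (near-saturating) plus 0.22 mM NADP+; Timing: 20 min, room temperature; Technique: resorufin fluorescence at Ex 544/Em 590 nm; Dosing: 20 µM single dose.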
Lmaj promast – Leishmania major promastigote growth inhibition, primary screen | Leishmania major promastigotes, resazurin fluorescence viability | inhibition, % at 10 µM | 200,000 tested, 9% active; in the data active means inhibition above about 50%;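 further: promastigotes grown with compound for 44 hours at 28 °C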
PMI act – activators of human PMI, primary screen, biochemical, fluorescence intensity, near-Km mannose 6-phosphate | Mannose-6-phosphate isomerase (Homo sapiens), P34949 | purified human PMI, coupled resazurin fluorescence, 20 min; active compounds read high; 1 = vehicle control, 0 substrate-free wells | activation factor at 20 µM | 190,000 tested, 0.005% active;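 active means activation factor of 2 or more at 20 µM, relative to plate controls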
* hit, by the source's call; . = no result shown.

SMILES	HCT116 bCat-KO	HCT116 PTEN-null	PMI act hi M6P	Lmaj promast	PMI act
Cc1ccc(OCCn2c(C3CC(=O)N(Cc4ccccc4)C3)nc3ccccc32)cc1 (stereo not drawn)	60.6	50.9	0.9	91.5*	0.9
Cc1ccc(C)c(OCCn2cc(/C=C(/C#N)C(=O)NCC3CCCO3)c3ccccc32)c1 (stereo not drawn)	82.3	68.3	0.8	97.9*	0.8
Fc1ccccc1CSc1nnc(-c2cnccn2)n1Cc1ccco1	93.5	89.2	1.1	14.4	1.1
C[C@H](NC(=O)c1nc[nH]c1C(=O)NCCCCCNC(=O)OC(C)(C)C)C(=O)OC(C)(C)C	.	.	1.1	9.9	1
c1ccc(-c2ccccc2OCCCN2CCCCC2)cc1	64.3	62.1	1.2	95.0*	1
O=C(Nc1nc(-c2ccccc2)c(-c2ccccc2)s1)c1ccc(S(=O)(=O)N2CCCC2)cc1	81.3	63.9	1.2	98.2*	0.9
CC(C)c1ccccc1NC(=S)NN(Cc1ccccc1)c1ccccc1	43.6	47.6	1	54.1*	1
O=c1c(Cl)c(Cl)cnn1Cc1nnc(-c2ccc(Cl)cc2)o1	.	.	1.1	99.7*	1.3
NNC(=O)C12CC3CC(C1)CC(n1ncnn1)(C3)C2	99.7	102.9	1	-6.4	1
COC(=O)c1c(C(=O)OC)c(-c2ccc(Cl)cc2)n2c1CS(=O)(=O)C2	.	.	1.1	8.7	1.2
CCCN1Cc2cccc(C(=O)N3CCN(c4cc(Cl)ccc4C)CC3)c2C1=O	54.4	64.8	1.1	96.7*	1
COc1ccc(-c2cn3cccnc3n2)cc1F	99.4	97.4	1.2	79.8*	1.1
Nc1c(Cl)nc(-c2ccccc2)nc1Cl	.	.	1	-7.9	1.1
CC1CCCCC1NC(=O)COC(=O)c1ccc(S(=O)(=O)NCc2ccco2)cc1 (stereo not drawn)	79.8	89.2	1	-3.1	0.9
CC(C)[C@@H](C(=O)N1CCNCC1)n1cc(CCO)nn1	.	.	1.1	-3.3	1.1
Cc1cc(-c2csc(N)n2)c(C)n1CCC(C)C	80.0	75.7	1.9	-1.9	1.6
CCN(CC)CCCN(Cc1cc2cc(OC)c(OC)cc2[nH]c1=O)C(=O)Nc1ccccc1	83.7	87.9	1.1	11.6	1
COc1ccc(NC(=S)NCCCN2CCCC2)cc1Cl	.	.	1.1	22.5	1.2
FC(F)(F)c1ccc(N2CCOCC2)c(Nc2nc3ccccc3n3cnnc23)c1	0.8*	0.4*	0.8	46.0	0.7
Cc1cccc(N2CCN(C(=O)c3cc(S(=O)(=O)N(C)C)ccc3N3CCCC3)CC2)c1C	.	.	1	53.8*	1.1
CCCS(=O)(=O)N1CCN(CC2CC=CCC2)CC1 (stereo not drawn)	96.7	102.8	1	76.2*	0.9
O=C1CCC(=O)N1CC(=O)N(c1ccccc1)c1ccccc1	.	.	1	3.5	1
CCOc1ccccc1Nc1nnc(SCC(=O)NC(=O)c2cccn2C)s1	94.4	92.8	0.9	55.7*	0.9
O=C(CSc1nc2ccc(Cl)cc2[nH]1)Nc1ccc2c(c1)CCC2	88.4	76.0	0.8	-1.9	0.8
CCN1CCN(c2ncnc3c2oc2nc(C(C)C)c4c(c23)CCC4)CC1	.	.	1	.	1
COc1ccc(/C=N/OCC(=O)Nc2nc3ccccc3s2)cc1	89.8	100.3	0.9	-4.6	1
O=C(CCC1CCCN(Cc2cccc3c2OCO3)C1)NCc1ccc(F)c(F)c1 (stereo not drawn)	.	.	1	87.4*	1
CCOc1cccc(OCCCCN2CCOCC2)c1	88.4	93.9	1	92.6*	0.9
COc1ccc(C)c2sc(N(CCCN(C)C)C(=O)c3ccc(S(=O)(=O)N(C)C)cc3)nc12	.	.	1	73.5*	1.1
COc1ccc(C(=O)/C=C/c2ccc(OC(=O)c3cc(OC)c(OC)c(OC)c3)cc2)cc1	21.8	14.0	0.9	65.0*	0.9
